The species named for data set [1] is Bos taurus. The experiment in a line: Induction of bovine tubulin aggregation at 100 to 400 uM after 30 mins by electron microscopy.
The species entered for data set [2] is Bos taurus. Briefly: Induction of bovine tubulin assembly assessed as microtubule formation at 100 to 400 uM after 30 mins by electron microscopy.
Data set [3] can be described thus: Neuroprotective effect against beta-amyloid (25-35)-induced cell death in Sprague-Dawley rat cortical neuron treated 2 hrs before beta-amyloid (25-35) challenge measured after 48 hrs by propidium iodide staining-based fluorescence microscopy. It counts as functional. The following applies: Cortical neurone. Put shortly: (§1)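 Rat cortical neurons from embryonic day 18 Sprague–Dawley fetuses, plated on poly-D-lysine and kept serum-free in DMEM/F12 with N2, were used after 5 days. Compound (0.5–60 nM) was added about 2 h before 10 μM Aβ25–35 or Aβ1–42, preaggregated 24 h at 37 °C in Tris pH 7.4. Vehicle DMSO was ≤0.04%. After 48 h, cells were stained 30 min with 20 μM propidium iodide and 150 nM calcein-AM. Live and dead cells were counted in 6–12 fields from duplicate dishes across at least two preparations (about 1500 cells). Student's t test was used.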

Data set [4] deals with Cortical neurone. The experiment in a line: Neuroprotective effect against H2O2-induced cell death in Sprague-Dawley rat cortical neuron at 100 nM treated 2 hrs before H2O2 challenge measured after 48 hrs by propidium iodide staining-based fluorescence microscopy. It counts as functional.
For data set [5], the species on record is Bos taurus. The experiment in a line: Induction of bovine tubulin assembly assessed as microtubule formation at 200 to 400 uM after 30 mins by DAPI staining-based fluorescence assay in absence of GTP. The procedure, abridged: (§2)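 DAPI fluorescence assembly assay: bovine brain microtubule protein (containing MAPs) at 2 mg/mL in PEM buffer (0.1 M PIPES, 1 mM MgSO4, 1 mM EGTA, pH 6.9), 4% DMSO and 10 μM DAPI, without GTP, with varying compound concentrations. Plates were incubated 30 min at 37 °C and fluorescence was read. Values were corrected for a no-compound control and expressed relative to the maximum given by 25 μM paclitaxel.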

Data set [6] is filed under the species Bos taurus. The experiment in a line: Displacement of [3H]paclitaxel from bovine microtubule at 400 uM. The procedure, abridged: (§3)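 Competitive binding: microtubules were formed from bovine brain microtubule protein (2 mg/mL) in PEM buffer with 0.5 mM GTP. Conditions were 100 μM tritiated compound with 0–40 μM paclitaxel, or 20 μM [3H]paclitaxel with 0–400 μM competitor, at 37 °C for 10 min. Pellets were spun at 100000g for 4 min, dissolved in 0.1 M NaOH, and radioactivity and protein were measured.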
Background: In a radioligand displacement assay an active substance lowers the binding of a labelled ligand.

Data set [7] can be described thus: Apparent passive permeability from luminal to abluminal side of BBMEC at 10 uM up to 1.5 hrs. The following applies: cattle. It counts as ADME, Bos taurus. The procedure, abridged:
(§4)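 Bovine brain microvessel endothelial cell monolayers, confluent on 0.4 μm polycarbonate membranes coated with collagen and fibronectin, mounted in side-by-side diffusion chambers with PBSA. The donor side (luminal or abluminal) received 10 μM unlabeled compound plus trace tritiated compound. Receiver samples were taken at time points up to 90 min and counted by liquid scintillation.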

For data set [8], the system named is Cortical neurone. The experiment in a line: Neuroprotective effect against thapsigargin-induced cell death in Sprague-Dawley rat cortical neuron at 100 nM treated 2 hrs before thapsigargin challenge measured after 48 hrs by propidium iodide staining-based fluorescence microscopy. It counts as functional.
Data set [9] is filed under the species Bos taurus. Briefly: Induction of P-gp-mediated rhodamine 123 uptake in BBMEC at 1 to 50 uM. Put shortly:
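Primary bovine brain microvessel endothelial cells in 24-well plates were rinsed and equilibrated 10 min in warm PBSA. They were preincubated 30 min at 37 °C with compound at 1–50 μM, then given 5 μM rhodamine 123 for 2 h. Cells were rinsed with ice-cold PBS and lysed in 0.5% Triton X-100/0.2 M NaOH. Rhodamine 123 fluorescence was normalized to BCA protein. Cyclosporine A served as positive control.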

Data set [10] is filed under the species Bos taurus. Briefly: Induction of bovine tubulin assembly assessed as formation of pelleted protein at 100 to 400 uM after 30 mins by centrifugation assay relative to paclitaxel in presence of GTP.
A short description of data set [11]: Apparent passive permeability from abluminal to luminal side of BBMEC at 10 uM up to 1.5 hrs. It counts as ADME, Bos taurus. The following applies: cattle. Put shortly: as §4
Data set [12] has as its system Cortical neurone. The experiment in a line: Neuroprotective effect against paraquat-induced cell death in Sprague-Dawley rat cortical neuron at 100 nM treated 2 hrs before paraquat challenge measured after 48 hrs by propidium iodide staining-based fluorescence microscopy. It counts as functional.
Data set [13] is filed under the species Bos taurus. Briefly: Induction of bovine tubulin assembly assessed as microtubule formation at 100 uM after 30 mins by DAPI staining-based fluorescence assay in absence of GTP. Put shortly: as §2
Data set [14] deals with Cortical neurone. Briefly: Neuroprotective effect against staurosporine-induced cell death in Sprague-Dawley rat cortical neuron at 100 nM treated 2 hrs before staurosporine challenge measured after 48 hrs by propidium iodide staining-based fluorescence microscopy. It counts as functional.
The species entered for data set [15] is Bos taurus. The experiment in a line: Stabilization of bovine microtubule against cold-induced […] assessed as pelleted protein level at 400 uM by centrifugation assay.
Data set [16] concerns Cortical neurone. The experiment in a line: Neuroprotective effect against beta-amyloid (1-42)-induced cell death in Sprague-Dawley rat cortical neuron at 0.5 to 60 nM treated 2 hrs before beta-amyloid (1-42) challenge measured after 48 hrs by propidium iodide staining-based fluorescence microscopy. It counts as functional. Put shortly:
as §1

For data set [17], the species on record is Bos taurus. Briefly: Displacement of [3H](3R,5S,7as)-(3,5-bis(4-fluorophenyl)tetrahydro-1H-oxazolo[3,4-c]oxazol-7a-yl)methanol from bovine microtubule at 40 uM. Put shortly: as §3
The species named for data set [18] is Bos taurus. The experiment in a line: Induction of bovine tubulin assembly assessed as microtubule formation at 25 uM after 30 mins by DAPI staining-based fluorescence assay in absence of GTP. Put shortly: as §2
The species named for data set [19] is Bos taurus. Briefly: Stabilization of bovine microtubule against cold-induced […] assessed as pelleted protein level at 20 uM by centrifugation assay.

Activity calls are given as the source filed them. No cut-off for these calls is given here.

With `OCC1(CO)COC(c2ccc(F)cc2)N1` (stereo not given), the outcome in the data set filed under Bos taurus [1] was Active. Further, the result in the data set listed under Bos taurus [2] was inactive. For the same compound, in data set [3], the EC50 came to 40 nM.
As for `OC[C@]12CO[C@H](c3ccc(F)cc3)N1[C@H](c1ccc(F)cc1)OC2`, the outcome in the data set filed under Bos taurus [1], in the data set with Cortical neurone [4], with Cortical neurone [8], with Cortical neurone [12], in the data set listed under Bos taurus [13] and with Cortical neurone [14] was Active. The result in the data set with Cortical neurone [16] was Active. In addition, the outcome in the data set filed under Bos taurus [5], in the data set filed under Bos taurus [9] and in the data set listed under Bos taurus [2] was inactive. Moreover, the Activity in the data set listed under Bos taurus [6] was 40%; in the data set filed under Bos taurus [10], 10%; in the data set listed under Bos taurus [15] it was 9%. Besides, the results for the Papp at 1.5 h, 10 µM in [7] and in data set [11] were 286 ×10⁻⁶ cm/s and 244 ×10⁻⁶ cm/s, respectively. The compound further came in with a concentration giving a half-maximal response (EC50) in data set [3] of 5 nM.
On to `CC(=O)O[C@H]1C(=O)[C@@]2(C)[C@H]([C@H](OC(=O)c3ccccc3)[C@]3(O)C[C@H](OC(=O)[C@H](O)[C@@H](NC(=O)c4ccccc4)c4ccccc4)C(C)=C1C3(C)C)[C@]1(OC(C)=O)CO[C@@H]1C[C@@H]2O`, for which the figures for the Activity in the data set listed under Bos taurus [17], in the data set filed under Bos taurus [18] and in the data set filed under Bos taurus [19] were 42%, 20% and 79%, respectively.
As for `OCC12CO[C@H](c3ccc(F)cc3)N1[C@@H](c1ccc(F)cc1)OC2` (relative stereo), in the data set listed under Bos taurus [1], the result was Active. Besides, the outcome in the data set filed under Bos taurus [2] was inactive. In data set [3], this compound showed a half-maximal effective concentration (EC50) of 50 nM.

As usually defined, the EC50 is the concentration needed to bring the measured effect to its halfway point. Broadly, the Papp is a coefficient for how fast a substance crosses the barrier.

Source of the values: ChEMBL document CHEMBL1156035, “(3R,5S,7as)-(3,5-Bis(4-fluorophenyl)tetrahydro-1H-oxazolo[3,4-c]oxazol-7a-yl)methanol, a novel neuroprotective agent” (J Med Chem, 2009).
